B1: tRNA (parent)
chain: GUUCCGUUGGCGUAAUGGUAACGCGUCUCCCUCCUAAGGAGAAGACUGCGGGUUCGAGUCCCGUACGGAACG

In this data set the parent is B1. The experiment in a line: yeast fitness, log relative to wild type (ln ratio); higher = fitter; tRNA-Arg(CCU), competitive growth, 37 C, 1 M NaCl. The procedure, abridged: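 Two independent transformations put a combinatorial tRNA-Arg(CCU) variant library on a HIS3 centromeric plasmid into BY4742 lacking the chromosomal gene. Pools were grown in SC-HIS at 30 °C for 4 generations, then in SC-HIS 1M NaCl at 37 °C for ~6.5 generations (~26.5 h), with three outputs taken per input. Fitness compares a genotype's generations with the wild type's as a natural log ratio. Those generations are OD-scaled log2 output/input frequencies, inverse-variance weighted across replicates, from 125 bp paired-end Illumina counts.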
As to C66A A70G C71U, the “yeast fitness (ln)” value is -0.0666.
In the case of C27U A43C C46U C66U C71U, the “yeast fitness (ln)” value is -0.253.
With G6U C66A A69G A70U C71U the figure was -0.408.
As to G1A U2G G6U C46U A69G C71U, the “yeast fitness (ln)” value is -0.3.
For the variant U2C G6U A43C C46U A69G A70U, the “yeast fitness (ln)” value is -0.0621.
The value for G1A U2G G6A A70G C71U was -0.172; that for G1A U2G G6U C66U A69G C71U was -0.375.
On to G1A U2G C27U C46U C66U A69G C71U, for which the “yeast fitness (ln)” value was -0.307.
The value for U2C C46U C66A A70G was -0.0556; that for U2C C27U A43C C46U C66U A70U was -0.115.
With G1A A43C C66U the figure was -0.172.
With U2C G6A C27U C46U C66U A69G C71U the figure was -0.271; with G1A U2C C27U A43C C46U C66A A69G A70G C71U, -0.158.
For the variant U2C G6A A43C C46U C66A A70U C71U, the “yeast fitness (ln)” value is -0.0318.
For G1A U2G G6U C27U A43C, the “yeast fitness (ln)” value is -0.3.
The value for G1A U2G G6A A43C A70U C71U was -0.309; that for G1A G6A C27U A43C C46U C66A A70U C71U was -0.209.
With U2G C27U C66U A70G C71U the figure was -0.21.
With G1A U2C G6U C27U A43C C46U A70U the figure was -0.151; with U2G G6A C27U A43C C46U C66U A69G C71U, -0.377; with G6U A43C C66U A69G A70G C71U, -0.442.
On to U2C C27U C46U C66A C71U, for which the “yeast fitness (ln)” value was -0.0945.
As to G1A U2C A43C C66U A70G, the “yeast fitness (ln)” value was -0.161.
The value for U2G A43C C66A C71U was -0.267.
With G1A G6U A70G the figure was -0.192.
On to U2C G6A C27U C66U A70U C71U, for which the “yeast fitness (ln)” value is -0.212.
With C27U A43C C46U C66A A69G C71U the figure was -0.317; with U2G C27U A43C A69G C71U, -0.318.
On to U2C C27U A43C C46U, for which the “yeast fitness (ln)” value was -0.0298.
G1A A70U C71U: the “yeast fitness (ln)” value is -0.0607.
Consider G1A U2G G6U A43C C46U C66U A69G A70U C71U, for which the “yeast fitness (ln)” value was -0.499.
On to G6A C27U C46U A69G A70G C71U, for which the “yeast fitness (ln)” value was -0.219.
The value for G1A G6A A43C C46U C66U A69G A70G C71U was -0.274; that for U2C A43C C46U C66U A69G C71U was -0.25.
With U2C G6A C66A A69G A70G C71U the figure was -0.139.
For the variant G1A U2G G6A C27U C66U A70G C71U, the “yeast fitness (ln)” value was -0.309.
With G1A C27U A43C C46U A69G A70U the figure was -0.324.
The value for C66A C71U was -0.0269; that for U2C G6U C27U C46U C66U C71U was -0.183.
The value for C46U C66U A69G A70U C71U was -0.332; that for G1A U2C G6A C27U C46U A69G A70U was -0.07; that for G1A U2G G6A was -0.0537.
U2G C27U A43C C66A C71U: the “yeast fitness (ln)” value was -0.238.
The value for G6U A43C A69G A70U C71U was -0.447.
With G1A A43C C66U A69G A70U C71U the figure was -0.338.
The value for G1A U2C G6A C27U C66U A69G A70U was -0.0942.
As to G6U C27U A43C C46U A70U, the “yeast fitness (ln)” value is -0.206.
With U2G A43C C46U the figure was -0.0426; with U2G G6U C27U A43C C66U C71U, -0.381; with G6U C27U A70U, -0.208.
The value for G1A U2C G6U C46U A70G C71U was -0.00847; that for U2C A43C was -0.0265; that for U2G G6U A43C C46U C66U A69G A70U C71U was -0.4.
For U2G G6U C27U C46U C66A A70U, the “yeast fitness (ln)” value was -0.0141.
Regarding G1A U2G C27U C46U C66U A69G A70U, the “yeast fitness (ln)” value is -0.265.
The value for U2G A70U C71U was -0.017.
With G1A U2G G6U A43C C66U A70U C71U the figure was -0.237; with C27U A43C C46U C66U, -0.217; with G1A U2C G6U C27U C46U C66A A70G, -0.0541.
As for G6A A69G A70U, the “yeast fitness (ln)” value was -0.082.
With U2C G6A C27U A69G A70G C71U the figure was -0.216; with U2G G6U C66A A70G C71U, -0.249.
With G1A C27U A43C C66U A69G A70G the figure was -0.295; with U2G G6A C46U C66U, -0.0595; with U2C G6A C27U C66U, -0.217.
Consider U2C C27U C71U, for which the “yeast fitness (ln)” value was -0.273.
With G1A G6A C27U A43C C66U A70G C71U the figure was -0.323; with U2C G6A C66U A70U, -0.0364.
With G1A U2C G6U A43C A70U the figure was -0.153; with G1A G6U C27U C46U C71U, -0.239; with G1A U2G C46U C66U A69G C71U, -0.318.
On to G6A C27U A43C C66A A69G A70U C71U, for which the “yeast fitness (ln)” value was -0.54.
The value for U2C C27U A43C C66U C71U was -0.311; that for G1A U2C G6U C27U A43C A70U C71U was -0.294; that for A43C C46U was 0.00767.
With U2C G6U A43C C66A A70U the figure was -0.168; with G1A U2C A43C C66U A70G C71U, -0.272; with U2C G6U C27U C66U C71U, -0.265.
With G1A G6A C27U C46U C66U A70G the figure was -0.236; with U2C G6A C27U C46U C66A A70G C71U, -0.228.
Turning to G1A U2G C27U A69G A70G C71U, the “yeast fitness (ln)” value is -0.241.
The value for G1A U2C G6A C66U A69G A70G C71U was -0.0247.
Consider U2G G6A A43C C46U C66A A69G C71U, for which the “yeast fitness (ln)” value was -0.341.
The value for G1A C27U C46U C66U was -0.215.

Source of the values: the RNAGym collection of RNA variant scans (doi:10.1038/s41586-018-0170-7).
